Activity calls are given as the source filed them. The rule behind the calls is not given here.
How the values were obtained:
[1] = Half life in C57BL/6 mouse at 20 mg/kg, po; type: ADME, organism-based; set-up: dose 20 mg/kg, route oral; conditions: in vivo
Summary of the method: (§1)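 Mouse PK study, IV and PO; compound formulated at 2.5 mg/mL in PEG300/Tween 80 (4:1). IV dose 5 mpk (AUC, Cmax, clearance, Vss); oral dose 20 mpk (AUC, Cmax, bioavailability, t1/2).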

[2] = Bioavailability in C57BL/6 mouse at 20 mg/kg, po; type: ADME, organism-based; conditions: in vivo; summary of the method: as §1
[3] = target: T1, Oxysterols receptor LXR-beta (Homo sapiens) (UniProt P55055); assay: Activity at human LXRbeta by Gal4 transactivation assay relative to GW-3965
T1 sequence (whole entry): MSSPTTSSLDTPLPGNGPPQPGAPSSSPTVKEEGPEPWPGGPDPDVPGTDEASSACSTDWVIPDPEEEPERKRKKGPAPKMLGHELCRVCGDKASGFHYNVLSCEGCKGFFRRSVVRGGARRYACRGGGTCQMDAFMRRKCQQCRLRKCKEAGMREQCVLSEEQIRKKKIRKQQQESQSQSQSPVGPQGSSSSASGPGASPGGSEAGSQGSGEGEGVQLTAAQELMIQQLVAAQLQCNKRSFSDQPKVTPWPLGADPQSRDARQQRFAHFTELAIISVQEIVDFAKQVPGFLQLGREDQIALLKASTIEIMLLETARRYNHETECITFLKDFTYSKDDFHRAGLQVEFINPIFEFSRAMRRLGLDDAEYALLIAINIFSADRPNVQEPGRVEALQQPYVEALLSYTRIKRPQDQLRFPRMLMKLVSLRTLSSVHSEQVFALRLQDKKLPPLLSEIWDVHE
Summary of the method: (§2)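 GAL4 DBD fused to hLXRα or hLXRβ LBD in pcDNA3, co-transfected into HepG2 with luciferase reporter. Cells in DMEM with 10% lipoprotein-deficient FBS, 7.5 µM lovastatin, 100 µM mevalonic acid. Ligand added 24 h post-transfection as 11-point curves from 10 µM; luciferase read after 16 h. Run in quadruplicate. %E = max fold induction vs max fold induction of reference dual agonist in same experiment.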

THP-1 = assay: Increase in ABCA1 gene expression in THP1 cells at 1 uM relative to GW-3965; type: functional, Homo sapiens
Summary of the method: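 THP-1 cells differentiated with 40 ng/mL PMA for 1 day, then switched to RPMI with 2% lipoprotein-deficient FBS. Compound added 6 h later at 1 or 10 µM in DMSO, incubated 24 h. ABCA1 mRNA by one-step TaqMan qRT-PCR, triplicate, multiplexed with 36B4; fold induction vs DMSO, expressed relative to reference dual agonist.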

HepG2 [4] = assay: Increase in FAS gene expression in HepG2 cells at 10 uM relative to GW-3965; type: functional, Homo sapiens
[5] = target: T1, Oxysterols receptor LXR-beta (Homo sapiens); assay: Agonist activity at GAL-linked human LXRbeta expressed in THP1 cells assessed as stimulation of co-activator recruitment by FRET assay relative to GW-3965; type: functional
Summary of the method: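 Cell-free TR-FRET coactivator recruitment: 20 nM His-tagged hLXRα or hLXRβ, 300 nM biotinylated SRC-1 peptide, Eu-anti-His antibody, APC-streptavidin. 12-point curves from 20 µM; 1 h at 37 °C. Duplicate. %E = maximal coactivator recruitment relative to reference dual agonist in same experiment.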

Macrophage = assay: Induction of ABCA1 gene expression in LXRbeta deficient mouse macrophages; type: functional, cell-based
Summary of the method: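 Thioglycollate-elicited peritoneal macrophages from LXR-null mice, plated 24 h. Treated as for THP-1 without PMA: 2% lipoprotein-deficient serum medium, compound in DMSO for 24 h. ABCA1 mRNA by TaqMan qRT-PCR with 36B4 control, fold vs DMSO. Two concentrations used.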

[6] = target: T2, Oxysterols receptor LXR-beta (Homo sapiens, UniProt P55055); assay: Activity at human LXRbeta by Gal4 transactivation assay; summary of the method: as §2
T2 sequence (P55055 whole entry): T1 sequence (whole entry)

[7] = Cmax in C57BL/6 mouse at 20 mg/kg, po; type: ADME, organism-based; set-up: dose 20 mg/kg, route oral; conditions: in vivo; summary of the method: as §1
[8] = target: T3, Bile acid receptor (Homo sapiens) (UniProt Q96RI1); assay: Activity at FXR by cell based assay; type: functional
T3 sequence (whole entry): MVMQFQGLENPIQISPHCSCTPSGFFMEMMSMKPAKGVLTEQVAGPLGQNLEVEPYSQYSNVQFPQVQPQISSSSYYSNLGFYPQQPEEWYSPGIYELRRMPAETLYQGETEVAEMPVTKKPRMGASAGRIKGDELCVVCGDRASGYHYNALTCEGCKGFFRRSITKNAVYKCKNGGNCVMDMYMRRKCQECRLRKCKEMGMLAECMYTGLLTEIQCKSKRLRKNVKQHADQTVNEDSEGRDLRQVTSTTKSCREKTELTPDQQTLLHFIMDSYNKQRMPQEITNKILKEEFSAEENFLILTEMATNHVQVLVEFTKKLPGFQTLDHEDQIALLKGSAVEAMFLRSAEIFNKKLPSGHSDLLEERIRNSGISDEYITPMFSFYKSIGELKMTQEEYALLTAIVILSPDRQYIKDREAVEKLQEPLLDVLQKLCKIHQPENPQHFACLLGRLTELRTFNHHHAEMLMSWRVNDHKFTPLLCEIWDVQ

[9] = target: T1, Oxysterols receptor LXR-beta (Homo sapiens); assay: Displacement of [3H]T-0901317 from GAL-linked human LXRbeta expressed in THP1 cells at 20 uM by SPA relative to GW-3965; type: cell-based; conditions: THP-1
Summary of the method: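 Scintillation proximity displacement with His-tagged hLXRα or hLXRβ LBD (200 ng/well) and 30 nM [3H]T0901317. Beads 0.2 mg/well in phosphate buffer with EDTA, NaCl, DTT, CHAPS, 10% glycerol. 12-point curves from 20 µM; shaken 3 h at room temperature. No-competitor wells = 100% binding; nonspecific binding without protein. Efficacy = maximal displacement relative to reference dual agonist.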

[10] = target: T4, Oxysterols receptor LXR-alpha (Homo sapiens) (UniProt Q13133); assay: Activity at human LXRalpha by Gal4 transactivation assay relative to GW-3965; summary of the method: as §2
T4 sequence (whole entry): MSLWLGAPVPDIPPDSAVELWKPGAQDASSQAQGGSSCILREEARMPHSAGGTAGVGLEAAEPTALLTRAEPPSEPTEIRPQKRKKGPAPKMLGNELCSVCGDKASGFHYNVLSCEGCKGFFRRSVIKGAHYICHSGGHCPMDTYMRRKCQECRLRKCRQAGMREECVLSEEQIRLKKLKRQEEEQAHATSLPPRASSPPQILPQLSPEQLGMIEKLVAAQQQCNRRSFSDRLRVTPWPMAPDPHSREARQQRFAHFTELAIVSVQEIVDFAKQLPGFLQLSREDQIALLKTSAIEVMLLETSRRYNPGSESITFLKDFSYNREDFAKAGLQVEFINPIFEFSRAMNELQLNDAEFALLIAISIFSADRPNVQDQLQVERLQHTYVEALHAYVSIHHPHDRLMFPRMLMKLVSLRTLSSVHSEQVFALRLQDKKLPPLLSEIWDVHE

HepG2 [11] = assay: Increase in FAS gene expression in HepG2 cells at 1 uM relative to GW-3965; type: functional, Homo sapiens

With `COc1cccc(C2SC(c3ccc(Cl)cc3)=NN2C(=O)c2c(F)cc(F)cc2F)c1OC` (racemic) the half-life [1] was 6.7 h, the bioavailability [2] was 28% and the Efficacy [3] was 82%. The Activity (THP-1) was 34%, the Activity (HepG2 [4]) was 33% and the Efficacy [5] was 99%. For the same molecule, the Activity (Macrophage) was “Active”, the EC50 [6] was 98 nM and the Cmax [7] was 4.9 µM. For the same molecule, the Activity [8] was “inactive”, the Efficacy [9] was 100% and the Efficacy [10] was 19%. The Activity (HepG2 [11]) was 10%.

Reference: ChEMBL document CHEMBL1148736, “N-Acylthiadiazolines, a new class of liver X receptor agonists with selectivity for LXRbeta” (J Med Chem, 2007)
